ChEMBL document CHEMBL1151833, “Cytotoxic oleanane triterpene saponins from Albizia chinensis” (J Nat Prod, 2009)

Tests used:
[1] = test system: HCT-8; assay: Cytotoxicity against human HCT8 cells after 96 hrs by MTT assay; format: functional, cell-based; conditions: HCT-8, 96 h
Procedure, shortened: (§1)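 Cells kept in RPMI 1640 with 10% FBS, penicillin and streptomycin, at 37 °C in 5% CO2. Seeded at 1.5 × 10^3 cells per well and left 24 h. Compounds added in DMSO, five concentrations over a final 0.01-10 […], each in three parallel wells, for 96 h. MTT (0.2%) added for 4 h, formazan dissolved in DMSO, read at 570 nm. IC50 taken from dose-response curves as 50% loss of optical density versus DMSO control.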

[2] = test system: Bel-7402; assay: Cytotoxicity against human Bel7402 cells after 96 hrs by MTT assay; format: functional, cell-based; conditions: Bel-7402, 96 h; procedure, shortened: as §1
[3] = test system: BGC-823; assay: Cytotoxicity against human BGC823 cells after 96 hrs by MTT assay; format: functional, cell-based; conditions: BGC-823, 96 h; procedure, shortened: as §1
[4] = test system: A549; assay: Cytotoxicity against human A549 cells after 96 hrs by MTT assay; format: functional, cell-based; conditions: A549, 96 h; procedure, shortened: as §1
[5] = test system: A2780; assay: Cytotoxicity against human A2780 cells after 96 hrs by MTT assay; format: functional, cell-based; conditions: A2780, 96 h; procedure, shortened: as §1
[6] = Toxicity in rabbit erythrocytes assessed as hemolytic activity; format: cell-based, Oryctolagus cuniculus, Erythrocyte
Procedure, shortened: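 Rabbit erythrocytes prepared by the Chinese Pharmacopoeia method. Compounds tested at 0.01, 0.05, 0.1, 0.5, 2.5, 10 and 100 µM using a procedure adapted from the literature. Result given as HC50.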

Row | Structure (SMILES) | IC50 [1] [nM] | IC50 [2] [nM] | IC50 [3] [nM] | IC50 [4] [nM] | IC50 [5] [nM] | HC50 [6] [nM]
1 | C=C[C@](C)(CC/C=C(\C)C(=O)O[C@H]1[C@H](O)[C@@H](O)[C@H](O[C@](C)(C=C)CC/C=C(\CO)C(=O)O[C@H]2C[C@]3(C(=O)O[C@@H]4O[C@H](CO)[C@@H](O)[C@H](O)[C@H]4O[C@@H]4O[C@@H](C)[C@H](O[C@@H]5O[C@@H](CO)[C@H](O)[C@H]5O)[C@@H](O[C@@H]5O[C@H](CO)[C@@H](O)[C@H](O)[C@H]5O)[C@H]4O)[C@H](O)C[C@]4(C)C(=CC[C@@H]5[C@@]6(C)CC[C@H](O[C@@H]7O[C@H](CO[C@@H]8OC[C@H](O)[C@H](O)[C@H]8O[C@@H]8OC[C@@H](O)[C@H](O)[C@H]8O)[C@@H](O)[C@H](O)[C@H]7O[C@@H]7O[C@H](CO)[C@@H](O)[C@H](O)[C@H]7O)C(C)(C)[C@@H]6CC[C@]54C)[C@@H]3CC2(C)C)O[C@@H]1C)O[C@@H]1O[C@H](C)[C@@H](O)[C@H](O)[C@H]1O [ALBIZOSIDE C] | 400 | 400 | 1700 | 10 | 300 | 700
2 | C=C[C@](C)(CC/C=C(\CO)C(=O)O[C@H]1[C@H](O[C@](C)(C=C)CC/C=C(\C)C(=O)O[C@H]2[C@H](O)[C@@H](O)[C@H](O[C@](C)(C=C)CC/C=C(\CO)C(=O)O[C@H]3C[C@]4(C(=O)O[C@@H]5O[C@H](CO)[C@@H](O)[C@H](O)[C@H]5O[C@@H]5O[C@@H](C)[C@H](O[C@@H]6O[C@@H](CO)[C@H](O)[C@H]6O)[C@@H](O[C@@H]6O[C@H](CO)[C@@H](O)[C@H](O)[C@H]6O)[C@H]5O)[C@H](O)C[C@]5(C)C(=CC[C@@H]6[C@@]7(C)CC[C@H](O[C@@H]8O[C@H](CO[C@@H]9O[C@H](C)[C@H](O)[C@H](O)[C@H]9O[C@@H]9OC[C@@H](O)[C@H](O)[C@H]9O)[C@@H](O)[C@H](O)[C@H]8O[C@@H]8O[C@H](CO)[C@@H](O)[C@H](O)[C@H]8O)C(C)(C)[C@@H]7CC[C@]65C)[C@@H]4CC3(C)C)O[C@@H]2C)O[C@H](C)[C@@H](O)[C@@H]1O)O[C@@H]1O[C@H](C)[C@@H](O)[C@H](O)[C@H]1O [ALBIZOSIDE B] | 1300 | 1300 | 3800 | 300 | 1200 | 700
3 | C=C[C@](C)(CC/C=C(\CO)C(=O)O[C@H]1C[C@]2(C(=O)O[C@@H]3O[C@H](CO)[C@@H](O)[C@H](O)[C@H]3O[C@@H]3O[C@@H](C)[C@H](O[C@@H]4O[C@@H](CO)[C@H](O)[C@H]4O)[C@@H](O[C@@H]4O[C@H](CO)[C@@H](O)[C@H](O)[C@H]4O)[C@H]3O)[C@H](O)C[C@]3(C)C(=CC[C@@H]4[C@@]5(C)CC[C@H](O[C@@H]6O[C@H](CO[C@@H]7O[C@H](C)[C@H](O)[C@H](O)[C@H]7O[C@@H]7OC[C@@H](O)[C@H](O)[C@H]7O)[C@@H](O)[C@H](O)[C@H]6O)C(C)(C)[C@@H]5CC[C@]43C)[C@@H]2CC1(C)C)O[C@@H]1O[C@H](C)[C@@H](O)[C@H](O)[C@H]1O [PROSAPOGENIN 10] | > 10000 | > 10000 | > 10000 | > 10000 | > 10000 | 128000
4 | CC[C@@]1(O)C(=O)OCc2c1cc1n(c2=O)Cc2cc3ccccc3nc2-1 [CAMPTOTHECIN] |  |  |  |  | 300 | 
5 | C=C[C@](C)(CC/C=C(\CO)C(=O)O[C@H]1[C@H](O[C@](C)(C=C)CC/C=C(\C)C(=O)O[C@H]2[C@H](O)[C@@H](O)[C@H](O[C@](C)(C=C)CC/C=C(\CO)C(=O)O[C@H]3C[C@]4(C(=O)O[C@@H]5O[C@H](CO)[C@@H](O)[C@H](O)[C@H]5O[C@@H]5O[C@@H](C)[C@H](O[C@@H]6O[C@@H](CO)[C@H](O)[C@H]6O)[C@@H](O[C@@H]6O[C@H](CO)[C@@H](O)[C@H](O)[C@H]6O)[C@H]5O)[C@H](O)C[C@]5(C)C(=CC[C@@H]6[C@@]7(C)CC[C@H](O[C@@H]8O[C@H](CO[C@@H]9O[C@H](C)[C@H](O)[C@H](O)[C@H]9O[C@@H]9OC[C@@H](O)[C@H](O)[C@H]9O)[C@@H](O)[C@H](O)[C@H]8O)C(C)(C)[C@@H]7CC[C@]65C)[C@@H]4CC3(C)C)O[C@@H]2C)O[C@H](C)[C@@H](O)[C@@H]1O)O[C@@H]1O[C@H](C)[C@@H](O)[C@H](O)[C@H]1O [ALBIZOSIDE A] | 5600 | 2600 | 1600 | 1900 | 1300 | 400
